Tests used:
[1] = target: T1, ATP-dependent translocase ABCB1 (Homo sapiens, UniProt P08183); assay: Reversal of multi-drug resistance in L5178Y cells transfected with human MDR1 as relative fluorescent rhodamine123 activity at 0.1 ug/mL; type: cell-based
In short: (§1)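 L5178Y mouse T-cell lymphoma subline carrying the human MDR1 gene, with the parental drug-sensitive line also listed. A larger number of cells was exposed to compound for 30 min. Rhodamine 123 accumulation was read by fluorescence, and P-gp-mediated efflux reversal was expressed as a fluorescence activity ratio.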

[2] = target: T1, ATP-dependent translocase ABCB1; assay: Reversal of multi-drug resistance in L5178Y cells transfected with human MDR1 as relative fluorescent rhodamine123 activity at 1 ug/mL; type: cell-based; in short: as §1
[3] = target: T1, ATP-dependent translocase ABCB1; assay: Antiproliferative activity against human MDR1 transfected mouse L5178Y cell line; type: functional, cell-based; conditions: read-out: ID50 (the source's name) (converted)

T1 sequence (P08183 whole entry): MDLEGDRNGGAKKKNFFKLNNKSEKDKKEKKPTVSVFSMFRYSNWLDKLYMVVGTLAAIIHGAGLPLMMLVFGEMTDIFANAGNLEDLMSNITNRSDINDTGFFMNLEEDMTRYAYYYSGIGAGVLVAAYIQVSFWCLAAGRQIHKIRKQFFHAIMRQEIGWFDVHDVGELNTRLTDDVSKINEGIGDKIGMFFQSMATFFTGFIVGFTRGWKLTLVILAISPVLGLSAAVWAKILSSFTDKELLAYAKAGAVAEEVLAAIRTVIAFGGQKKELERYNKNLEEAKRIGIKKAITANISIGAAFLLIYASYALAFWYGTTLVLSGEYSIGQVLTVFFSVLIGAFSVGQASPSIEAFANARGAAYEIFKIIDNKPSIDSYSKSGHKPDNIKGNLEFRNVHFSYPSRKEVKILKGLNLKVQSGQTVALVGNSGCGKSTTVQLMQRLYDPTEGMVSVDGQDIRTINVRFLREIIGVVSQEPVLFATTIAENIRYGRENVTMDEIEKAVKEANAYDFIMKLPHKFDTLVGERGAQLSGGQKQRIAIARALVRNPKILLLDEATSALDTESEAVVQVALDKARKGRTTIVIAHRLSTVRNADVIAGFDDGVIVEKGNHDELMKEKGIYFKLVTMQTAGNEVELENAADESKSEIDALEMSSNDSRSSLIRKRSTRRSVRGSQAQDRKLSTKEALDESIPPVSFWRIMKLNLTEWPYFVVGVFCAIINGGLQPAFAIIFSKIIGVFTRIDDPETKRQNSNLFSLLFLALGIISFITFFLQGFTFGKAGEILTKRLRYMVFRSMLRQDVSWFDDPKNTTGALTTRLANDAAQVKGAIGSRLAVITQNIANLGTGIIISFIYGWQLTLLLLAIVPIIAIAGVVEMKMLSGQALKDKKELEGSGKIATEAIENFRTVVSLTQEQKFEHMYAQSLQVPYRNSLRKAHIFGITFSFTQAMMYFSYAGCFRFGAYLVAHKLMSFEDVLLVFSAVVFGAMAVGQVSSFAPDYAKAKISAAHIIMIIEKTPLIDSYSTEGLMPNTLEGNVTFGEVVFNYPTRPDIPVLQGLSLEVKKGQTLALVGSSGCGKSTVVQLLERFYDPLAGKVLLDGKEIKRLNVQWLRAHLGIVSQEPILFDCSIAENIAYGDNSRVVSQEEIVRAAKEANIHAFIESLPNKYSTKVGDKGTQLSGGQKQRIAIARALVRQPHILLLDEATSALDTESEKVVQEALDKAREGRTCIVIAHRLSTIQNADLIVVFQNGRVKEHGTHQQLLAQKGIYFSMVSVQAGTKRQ

| Ratio [1] | Ratio [2] | GI50 [3] | SMILES |
| --- | --- | --- | --- |
| 7.91 | 28.62 | 5.72 µM | COc1ccc(CCN(C)CCCN2C(=O)C3C4c5ccccc5C(c5ccccc54)C3C2=O)cc1OC (centres undefined) |
| 2.65 | 89.35 | 2.55 µM | COc1ccc(CCN(C)CC#CCN2C(=O)C3C4c5ccccc5C(c5ccccc54)C3C2=O)cc1OC (centres undefined) |
| 2.76 | 47.85 | 4.23 µM | COc1ccc(CCN(C)CCN2C(=O)C3C4c5ccccc5C(c5ccccc54)C3C2=O)cc1OC (centres undefined) |

Reference: ChEMBL document CHEMBL1147796, “New potent P-glycoprotein inhibitors carrying a polycyclic scaffold” (J Med Chem, 2006)
